Calls of active or inactive are those of the source. The calls are words filed in the database; no cut-off is given here.
Legend:
Plutella xylostella = experiment: Insecticidal activity against Plutella xylostella infected in cabbage leaves assessed as mortality after 5 days by leaf-disc method; assay type: functional, organism-based
Caenorhabditis elegans = experiment: Insecticidal activity against fourth-instar larva of Caenorhabditis elegans assessed as mortality after 5 days; assay type: functional, organism-based
Diabrotica balteata = experiment: Insecticidal activity against Diabrotica balteata infected in cabbage leaves assessed as mortality after 5 days by leaf-disc method; assay type: functional
Sitobion avenae = experiment: Insecticidal activity against second-instar larva of Sitobion avenae infected in cabbage leaves assessed as mortality after 5 days by leaf-disc method; assay type: functional
HepG2 = experiment: Cytotoxicity against human HepG2 cells after 72 hrs by MTT assay; assay type: functional, cell-based
Outline: (§1)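 Human tumour cell panel (HL-60, Bel7402, HepG2, SMMC-7721) with doxorubicin as the positive control.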

SMMC-7721 = experiment: Cytotoxicity against human SMMC7721 cells after 72 hrs by MTT assay; assay type: functional, cell-based; outline: as §1
P388 = experiment: Cytotoxicity against mouse P388 cells; assay type: functional; conditions: read-out: ED50 (the source's name)

Structure (SMILES) | Activity (Diabrotica balteata) | Activity (Sitobion avenae) | other results
CC1(C)OC(=O)C=C[C@]2(C)[C@H]3[C@@H](O)[C@H](O)[C@]4(C)[C@@H](C(=O)C[C@H]4c4ccoc4)[C@]3(C)[C@H](O)C[C@@H]12 | Active | Active | Activity (Plutella xylostella): Active; Activity (Caenorhabditis elegans): Active
CC1(C)OC(=O)C=C[C@]2(C)[C@H]3[C@@H](O)[C@H](O)[C@@]4(C)[C@H](c5ccoc5)C[C@@H](O)[C@]45O[C@H](C[C@@H]12)[C@]35C | Active | Active | Activity (Plutella xylostella): Active; Activity (Caenorhabditis elegans): Active
CC(=O)O[C@H]1CC(=O)OC(C)(C)[C@@H]2C[C@@H](O)[C@]3(C)[C@H]([C@@H](O)[C@H](OC(=O)c4cccnc4)[C@@]4(C)[C@H](c5ccoc5)C[C@H]5O[C@@]534)[C@@]12C | Active | Active | 
COc1cccc2c1C(=O)c1c(O)c3c(c(O)c1C2=O)C[C@@](O)(C(=O)CO)C[C@@H]3O[C@H]1C[C@H](N)[C@H](O)[C@H](C)O1 |  |  | Activity (HepG2): Active; Activity (SMMC-7721): Active
COC(=O)N(C(=O)N1CO[C@@]2(C(=O)OC)Cc3cc(Cl)ccc3C2=N1)c1ccc(OC(F)(F)F)cc1 |  | Active | 
CC(=O)O[C@H]1CC(=O)OC(C)(C)[C@@H]2C[C@@H](OC(C)=O)[C@]3(C)[C@H]([C@@H](O)[C@H](O)[C@@]4(C)[C@H](c5ccoc5)C[C@H]5O[C@@]534)[C@@]12C | Active |  | 
CN1COCN(Cc2cnc(Cl)s2)/C1=N\[N+](=O)[O-] |  | Active | 
CC(=O)O[C@@H]1C[C@H](O)[C@@]23CO[C@H](O)[C@]1(C)[C@@H]2C[C@@H](O)[C@]1(C)[C@@H]3C(=O)C[C@@]2(C)[C@H](c3ccoc3)C[C@H]3O[C@]312 [AMOORASTATIN] |  |  | EC50 (P388): < 0.065 µg/mL
CCC(C)C(=O)OC1OC[C@@]23[C@H]4C(=O)[C@H](O)[C@@]5(C)[C@H](c6ccoc6)C[C@H]6O[C@]65[C@]4(C)[C@H](O)C[C@H]2[C@]1(C)[C@H](OC(C)=O)[C@H](O)[C@@H]3OC(C)=O (some centres not stated) [APHANASTATIN] |  |  | EC50 (P388): < 0.065 µg/mL

Source: ChEMBL document CHEMBL2390822, “Bioactive terpenoids from the fruits of Aphanamixis grandifolia” (J Nat Prod, 2013)
